# Columns and labels:
# NS3 protease [1] = settings: compared with bilirubin; cited from earlier work
# Huh 5.15 replicon cells = experiment: MTT assay of cellular viability and proliferation; type: cell-based, human
# Procedure, shortened: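 Replicon cells were seeded semi-confluent, attached overnight, then given compound at 10 or 20 μM or vehicle, in triplicate or quadruplicate. MTT was added at 24 and 48 h and absorbance read at 570 nm. Blanks containing vehicle plus compound were subtracted, and viable cells were expressed relative to vehicle controls.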
# [2] = tested on: HCV replicon (Huh 5.15NS, sub-genomic HCV RNA genotype 1b); experiment: HCV RNA replication in replicon cells, real-time RT-PCR; type: cell-based; settings: Hepatitis C virus, GETYPE1B, read-out: inhibition in replicon assays
# Procedure, shortened: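 Huh 5.15NS cells carrying subgenomic genotype 1b HCV RNA were seeded, left to attach overnight and treated in log phase for 48 h with compound (DMSO stock diluted into medium) or vehicle. Total RNA was extracted with Trizol and DNase-treated, then HCV RNA was measured by SYBR green real-time RT-PCR using ΔCT against GAPDH. EC50 came from sigmoidal regression, with 3–5 determinations per point and a known NS3-4A inhibitor as positive control.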
# [3] = target: HCV NS3-4A protease genotype 1B (Hepatitis C virus genotype 1b, UniProt P26663); experiment: Recombinant NS3-4A protease FRET assay; type: biochemical; settings: compared with biliverdin
# [4] = target: NS3-4A protease A156T mutant (Hepatitis C virus genotype 1b, UniProt P26663, A1182T); experiment: Mutant recombinant NS3-4A protease fluorometric assay, A156T; type: biochemical, HCV; settings: A156T vs WT
# Procedure, shortened: (§1)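 Recombinant wild-type and mutant NS3-4A proteases were run side by side in a SensoLyte FRET assay across a range of compound concentrations. Excitation/emission of 591/622, 490/520 or 340/490 nm was chosen empirically for each compound, and parallel compound-only wells corrected for autofluorescence. Compound came from DMSO stock diluted into assay buffer, with vehicle controls.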
# [5] = target: NS3-4A protease V36M mutant (Hepatitis C virus genotype 1b, UniProt P26663, V1062M); experiment: Mutant recombinant NS3-4A protease fluorometric assay, V36M; type: biochemical, HCV; settings: V36M vs WT
# Procedure, shortened: as §1
# [6] = tested on: HCV proteins NS3-4A and core; experiment: Western blot for HCV proteins in infected Huh 7.5 cells and Huh 5.15NS replicons; type: cell-based; settings: MPP 10 µM; J6/JFH infected Huh 7.5 cells 48 hrs, Huh 5.15NS replicons 24 hrs
# Procedure, shortened: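 Cells in log phase were treated with compound, then lysed. HCV proteins were detected by Western blot with anti-NS3-4A antibodies and enhanced chemiluminescence.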
# [7] = target: NS3-4A protease T54A mutant (Hepatitis C virus genotype 1b, UniProt P26663, T1080A); experiment: Mutant recombinant NS3-4A protease fluorometric assay, T54A; type: biochemical, HCV; settings: T54A vs WT
# Procedure, shortened: as §1
# NS3 protease [8] = settings: less effective for genotype 3; cited from earlier work
smiles,measurement,setting,value
"C=CC1=C(C)/C(=C/C2=NC(=C\c3[nH]c(/C=C4\NC(=O)C(C)=C4C=C)c(C)c3CCC(=O)O)/C(CCC(=O)O)=C2C)NC1=O [BV, biliverdin]","IC50 for NS3 protease, fold less than BR",NS3 protease [1],30 fold
"CC(C)(C)OC(=O)N[C@H]1CCCCC/C=C\[C@@H]2C[C@@]2(C(=O)NS(=O)(=O)C2CC2)NC(=O)[C@@H]2C[C@@H](OC(=O)N3Cc4cccc(F)c4C3)CN2C1=O [Danoprevir, reference compound]",effects on viable cells,"Huh 5.15 replicon cells; 24 or 48 hrs, concentrations equivalent or in excess of EC50",little if any effects
same,inhibition at 0.01 µM,[2],80 to 90%
"C=CC1=C(C)c2cc3[n-]c(cc4[n-]c(cc5nc(cc1n2)C(C)=C5C=C)c(C)c4CCC(=O)O)c(CCC(=O)O)c3C.[Fe+2] [FePP, Iron protoporphyrin]",reduction of viable cells,"Huh 5.15 replicon cells; 10 or 20 μM, by 48 hrs",12–19%
"C=CC1=C(C)C2=Cc3c(C=C)c(C)c4[n]3[Zn][n]3c(c(C)c(CCC(=O)O)c3=CC3=NC(=C4)C(C)=C3CCC(=O)O)=CC1=N2 [ZnPP, Zn protoporphyrin]","Ki, fold stronger than biliverdin",[3],10–20 fold
same,inhibition of mutant protease compared to wild-type enzyme,[4],same fidelity as the wild-type enzyme
same,inhibition of mutant protease compared to wild-type enzyme,[5],same fidelity as the wild-type enzyme
same,reduction of the amount of viable cells,"Huh 5.15 replicon cells; 10 or 20 μM, 24 and 48 hrs intervals",40–50%
same,expression of HCV proteins NS3-4A and core (Western blot),[6],decreased expression
same,inhibition of mutant protease compared to wild-type enzyme,[7],same fidelity as the wild-type enzyme
C=C[C@@H]1C[C@]1(NC(=O)[C@@H]1C[C@@H]2CN1C(=O)[C@H](C(C)(C)C)NC(=O)O[C@@H]1C[C@H]1CCCCCc1nc3ccc(OC)cc3nc1O2)C(=O)NS(=O)(=O)C1CC1 [grazoprevir],"difference in Ki, genotype 3 as compared to genotype 1",NS3 protease [8],90 fold
